Active and inactive are the calls of the source. The rule behind the calls is not given here.
Experiments:
Assay type in all cases: functional
[1] = system: Pseudomonas aeruginosa; assay: Potentiation of minocycline-induced antibacterial activity against multidrug/extremely drug-resistant/colistin-susceptible Pseudomonas aeruginosa isolate 101885 assessed as fold reduction in minocycline MIC at 4 ug/ml after 18 hrs by checkerboard assay relative to control
In short: (§1)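 Checkerboard in Mueller-Hinton broth, 10 × 7 matrix, with the adjuvant held at 4 µg/mL. Inoculum from a 0.5 McFarland suspension diluted 1:50; 18 h at 37 °C. Antibiotic MIC (lowest concentration with no growth) with adjuvant is compared with the antibiotic MIC alone, giving a fold reduction.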

[2] = system: Klebsiella pneumoniae; assay: Potentiation of rifampicin-induced antibacterial activity against multidrug-resistant Klebsiella pneumoniae 116381 at 4 ug/ml after 18 hrs by checkerboard assay
In short: (§2)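 Checkerboard in Mueller-Hinton broth: antibiotic serially diluted along one axis and adjuvant along the other (10 × 7 matrix). Inoculum from a 0.5 McFarland saline suspension diluted 1:50 in MHB; 18 h at 37 °C, then plate read. MIC is the lowest concentration with no growth. FIC of each agent is its concentration in a no-growth well divided by its MIC alone; FIC index is the sum of both. FIC index ≤0.5 counts as synergy.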

[3] = system: Pseudomonas aeruginosa; assay: Potentiation of chloramphenicol-induced antibacterial activity against Pseudomonas aeruginosa PAO1 at 4 ug/ml after 18 hrs by checkerboard assay; in short: as §2
[4] = system: Pseudomonas aeruginosa; assay: Potentiation of minocycline-induced antibacterial activity against multidrug/extremely drug-resistant/colistin-susceptible Pseudomonas aeruginosa isolate 101885 at 4 ug/ml after 18 hrs by checkerboard assay; in short: as §2
[5] = system: Acinetobacter baumannii; assay: Synergistic antibacterial activity against multidrug-resistant Acinetobacter baumannii AB031 after 18 hrs in presence of rifampicin by checkerboard assay; conditions: AB031, 18 h
In short: (§3)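 Checkerboard in MHB with a 10 × 7 matrix: antibiotic serially diluted along one axis, adjuvant along the other. Inoculum was a 1:50 dilution of a 0.5 McFarland suspension, incubated 18 h at 37 °C and read on a plate reader. Each FIC is the concentration in a no-growth well divided by the MIC alone; FIC index is their sum, with ≤0.5 taken as synergy.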

[6] = system: Pseudomonas aeruginosa; assay: Potentiation of minocycline-induced antibacterial activity against multidrug/extremely drug-resistant/colistin-resistant Pseudomonas aeruginosa isolate 101243 at 4 ug/ml after 18 hrs by checkerboard assay; in short: as §2
[7] = system: Pseudomonas aeruginosa; assay: Potentiation of minocycline-induced antibacterial activity against multidrug/extremely drug-resistant/colistin-susceptible Pseudomonas aeruginosa isolate P259-96918 at 4 ug/ml after 18 hrs by checkerboard assay; in short: as §2
[8] = system: Pseudomonas aeruginosa; assay: Potentiation of minocycline-induced antibacterial activity against Pseudomonas aeruginosa PAO200 harboring MexAB-oprM deletion mutant after 18 hrs by checkerboard assay; in short: as §2
[9] = system: Enterobacter cloacae; assay: Potentiation of minocycline-induced antibacterial activity against multidrug-resistant Enterobacter cloacae 117029 at 4 ug/ml after 18 hrs by checkerboard assay; in short: as §2
[10] = system: Acinetobacter baumannii; assay: Synergistic antibacterial activity against multidrug-resistant Acinetobacter baumannii AB027 after 18 hrs in presence of minocycline by checkerboard assay; conditions: AB027, 18 h; in short: as §3
[11] = system: Pseudomonas aeruginosa; assay: Potentiation of minocycline-induced antibacterial activity against multidrug/extremely drug-resistant/colistin-susceptible Pseudomonas aeruginosa isolate 100036 at 4 ug/ml after 18 hrs by checkerboard assay; in short: as §2
[12] = system: Acinetobacter baumannii; assay: Synergistic antibacterial activity against multidrug-resistant Acinetobacter baumannii 110193 after 18 hrs in presence of minocycline by checkerboard assay; conditions: Acinetobacter baumannii, 110193, 18 h; in short: as §3
[13] = system: Pseudomonas aeruginosa; assay: Bactericidal activity against Pseudomonas aeruginosa PAO1 at 0.125 times antibacterial MIC after 6 hrs
[14] = system: Pseudomonas aeruginosa; assay: Synergistic antibacterial activity against Pseudomonas aeruginosa PAO1 after 18 hrs in presence of gentamicin by checkerboard assay; conditions: PAO1, 18 h
In short: (§4)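 Checkerboard in MHB: antibiotic diluted along one axis and adjuvant along the other (10 × 7 matrix). Inoculum was a 1:50 dilution in MHB of a 0.5 McFarland saline suspension; incubated 18 h at 37 °C. Each FIC = concentration in the no-growth well divided by the MIC alone; FIC index = sum of both FICs. ≤0.5 synergy, 0.5–4 no interaction, ≥4 antagonism.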

[15] = system: Acinetobacter baumannii; assay: Potentiation of rifampicin-induced antibacterial activity against multidrug-resistant Acinetobacter baumannii AB031 at 4 ug/ml after 18 hrs by checkerboard assay; in short: as §2
[16] = system: Pseudomonas aeruginosa; assay: Potentiation of rifampicin-induced antibacterial activity against multidrug/extremely drug-resistant/colistin-susceptible Pseudomonas aeruginosa isolate 101885 at 4 ug/ml after 18 hrs by checkerboard assay; in short: as §2
[17] = system: Acinetobacter baumannii; assay: Potentiation of rifampicin-induced antibacterial activity against multidrug-resistant Acinetobacter baumannii AB027 at 4 ug/ml after 18 hrs by checkerboard assay; in short: as §2
[18] = system: Pseudomonas aeruginosa; assay: Antibacterial activity against multidrug/extremely drug-resistant/colistin-susceptible Pseudomonas aeruginosa isolate P262-101856 infected in Galleria mellonella assessed as mortality at 75 mg/kg after 24 hrs relative to control; conditions: isolate P262-101856, 24 h
In short: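 Galleria mellonella larvae (about 250 mg, used within 7 days; 15 per group) were injected with 10 µL of XDR P. aeruginosa P262 at 1.0×10^3 CFU/mL. At 2 h they received a single 10 µL injection: monotherapy at 75 mg/kg, or combinations at 12.5+12.5 to 75+75 mg/kg. PBS vehicle served as control. Survival was scored over 24 h at 37 °C.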

[19] = system: Pseudomonas aeruginosa; assay: Potentiation of minocycline-induced antibacterial activity against multidrug/extremely drug-resistant/colistin-susceptible Pseudomonas aeruginosa isolate P262-101856 assessed as fold reduction in minocycline MIC at 4 ug/ml after 18 hrs by checkerboard assay relative to control; in short: as §1
[20] = system: Pseudomonas aeruginosa; assay: Synergistic antibacterial activity against Pseudomonas aeruginosa PAO1 after 18 hrs in presence of vancomycin by checkerboard assay; conditions: PAO1, 18 h; in short: as §4
[21] = system: Pseudomonas aeruginosa; assay: Synergistic antibacterial activity against Pseudomonas aeruginosa PAO1 after 18 hrs in presence of colistin by checkerboard assay; conditions: PAO1, 18 h; in short: as §4
[22] = system: Pseudomonas aeruginosa; assay: Potentiation of rifampicin-induced antibacterial activity against multidrug/extremely drug-resistant/colistin-susceptible Pseudomonas aeruginosa isolate P264-104354 at 4 ug/ml after 18 hrs by checkerboard assay
In short: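 Checkerboard broth microdilution in MHB: antibiotic serially diluted along one axis, adjuvant along the other (10 × 7 matrix). Inoculum from 0.5 McFarland saline suspension diluted 1:50 in MHB; 18 h at 37 °C. MIC taken as lowest concentration with no growth. FIC per agent = combination MIC/MIC alone; FIC index = sum (≤0.5 synergy).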

[23] = system: Pseudomonas aeruginosa; assay: Potentiation of novobiocin-induced antibacterial activity against Pseudomonas aeruginosa PAO1 at 4 ug/ml after 18 hrs by checkerboard assay
[24] = system: Pseudomonas aeruginosa; assay: Potentiation of rifampicin-induced antibacterial activity against Pseudomonas aeruginosa PAO200 harboring MexAB-oprM deletion mutant after 18 hrs by checkerboard assay; in short: as §2
[25] = system: Escherichia coli; assay: Antibacterial activity against amikacin-resistant Escherichia coli isolate CAN-ICU 63074 after 18 hrs by microtiter dilution assay; conditions: isolate CAN-ICU 63074, 18 h
In short: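 Broth microdilution following CLSI guidelines. An overnight culture was adjusted to 0.5 McFarland in saline, then diluted 1:50 in Mueller-Hinton broth. This inoculum was added in equal volume to 2-fold serial dilutions of agent in MHB and incubated 18 h at 37 °C. MIC was the lowest concentration with no visible growth.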

Cl.Cl.Cl.Cl.Cl.Cl.Cl.NCCCC[C@H](N)C(=O)N(CCCCCCCCCCCCO[C@@H]1[C@@H](O[C@H]2O[C@H](CO)[C@@H](O)[C@H](N)[C@H]2O)[C@H](N)C[C@H](N)[C@H]1O[C@H]1O[C@H](CN)[C@@H](O)C[C@H]1N)Cc1c2ccccc2c(Cl)c2ccccc12
fold change (FC) [1]: 16 | fractional inhibitory concentration index (FICI) [2]: 0.047 | fractional inhibitory concentration index (FICI) [3]: 0.156 | fractional inhibitory concentration index (FICI) [4]: 0.156 | MIC [5]: 1 µg/mL | fractional inhibitory concentration index (FICI) [6]: 0.281 | fractional inhibitory concentration index (FICI) [7]: 0.047 | fractional inhibitory concentration index (FICI) [8]: 0.531 | fractional inhibitory concentration index (FICI) [9]: 0.062 | MIC [10]: 1 µg/mL | fractional inhibitory concentration index (FICI) [11]: 0.094 | MIC [12]: 2 µg/mL | Activity [13]: inactive | MIC [14]: 4 µg/mL | fractional inhibitory concentration index (FICI) [15]: 0.09 | fractional inhibitory concentration index (FICI) [16]: 0.094 | fractional inhibitory concentration index (FICI) [17]: 0.079 | mortality at 75 mg/kg [18]: 100% | fold change (FC) [19]: 128 | MIC [20]: 4 µg/mL | MIC [21]: 1 µg/mL | fractional inhibitory concentration index (FICI) [22]: 0.094 | fractional inhibitory concentration index (FICI) [23]: 0.071 | fractional inhibitory concentration index (FICI) [24]: 0.129 | MIC [25]: 16 µg/mL

Source: ChEMBL document CHEMBL4014308, “Amphiphilic Tobramycin-Lysine Conjugates Sensitize Multidrug Resistant Gram-Negative Bacteria to Rifampicin and Minocycline” (J Med Chem, 2017)
